Results on six compounds are retold here after paper PMC7080047 (Medicinal Chemistry Research, 2014).

The EC50 is the concentration giving half of the maximal effect.

For assay [1], the system named is NO production in chicken macrophages. Particulars: ref Sung et al., 1994; cited from earlier work.
The test system of assay [2] is immune-activated NO production by mouse peritoneal cells. The assay is described as follows: in vitro nitric oxide. Type of assay: cell-based. To be noted: for pIC50: read-out: NO-inhibitory IC 50, LPS/IFN-γ stimulated mouse peritoneal cells, 24 h; for concentration at which NO-suppressive effects were already apparent: dose-response, Fig. 2. The essentials:
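Peritoneal lavage cells (8 mL saline) pooled from 4–10 female C57BL/6 mice, 8–10 weeks old, seeded at 2 × 10^6 cells/mL in RPMI-1640 with 10% FBS, 37 °C, 5% CO2. Test compound (DMSO stock diluted in medium; DMSO control) added for 24 h with IFN-γ 0.5 ng/mL plus E. coli LPS 0.1 ng/mL, duplicates. Supernatant nitrite measured by Griess reagent at A540 against a nitrite standard curve, expressed as % of control.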

The test system of the next assay is HIV-1. Put plainly: antiviral activity, HIV-1 in CEM cells. Type of assay: cell-based. Particulars: Human immunodeficiency virus 1, CCRF-CEM, read-out: antiviral EC50.
The subject of a further assay is HIV-2. The assay is described as follows: antiviral activity, HIV-2 in CEM cells. Type of assay: cell-based. To be noted: Human immunodeficiency virus 2, CCRF-CEM, read-out: antiviral EC50.
The test system of another assay is HSV-1. Put plainly: antiviral activity, HSV-1 in HeLa cells. Type of assay: cell-based. Particulars: Human alphaherpesvirus 1, HeLa, read-out: antiviral EC50.
The subject of another assay is HSV-2. The assay is described as follows: antiviral activity, HSV-2 in HeLa cells. Type of assay: cell-based. Particulars: Human alphaherpesvirus 2, HeLa, read-out: antiviral EC50.
The subject of a further assay is vaccinia virus. Put plainly: antiviral activity, vaccinia virus in HeLa cells. Type of assay: cell-based. To be noted: Orthopoxvirus vaccinia, read-out: antiviral EC50.
For assay [3], the system named is vesicular stomatitis virus (VSV). The assay is described as follows: microbe, parasite or virus in culture. Type of assay: cell-based. Particulars: HeLa, read-out: antiviral EC50.
Another assay relates to Feline herpes virus. Put plainly: antiviral activity, Feline herpes virus in CRFK cells. Type of assay: cell-based. To be noted: read-out: antiviral EC50.
The subject of assay [4] is respiratory syncytial virus (RSV). Put plainly: antiviral activity, respiratory syncytial virus in HeLa cells. Particulars: human respiratory syncytial virus, read-out: antiviral EC50. Type of assay: cell-based.
Another assay has as its system Parainfluenza 3-virus. The assay is described as follows: antiviral activity, Parainfluenza 3-virus in MDCK cells. Type of assay: cell-based. Particulars: read-out: antiviral EC50.
For a further assay, the system named is Reovirus-1. Put plainly: antiviral activity, Reovirus-1 in MDCK cells. To be noted: read-out: antiviral EC50. Type of assay: cell-based.
In a further assay the test system is Punta Toro virus. The assay is described as follows: antiviral activity, Punta Toro virus in MDCK cells. Type of assay: cell-based. Particulars: read-out: antiviral EC50.
Assay [5] concerns viruses such as members of the Herpes, Picorna, and Pox groups. Particulars: ref Marcialis et al., 1973, 1974, La Colla et al., 1975; cited from earlier work.

pIC50: −log10 of the molar value. Where only a bound is given, the exact number is not on record here.

In the case of `Nc1cc(O)nc(N)n1` [2,4-diamino-6-hydroxypyrimidine], the “effect on NO production (in words)” value in assay [1] is listed as “suppresses NO production”.

Turning to `N=C(N)NN` [Aminoguanidine, aminoguanidine, reference compound], the pIC50 in [2] is 4.11.

Take `Nc1nc(Cl)cc(Cl)n1` [Compound B1, 2-amino-4,6-dichloropyrimidine]: the EC50 (in the assay with HIV-1; in the assay on HIV-2; in the assay on HSV-1; in the assay with HSV-2; in the assay on vaccinia virus; in [3]) was > 100 µg/mL in each case. Moreover, the concentration giving a half-maximal response (EC50) (with Feline herpes virus; in [4]; with Parainfluenza 3-virus; with Reovirus-1; in the assay on Punta Toro virus) was > 100 µg/mL each time. The “concentration required for antiviral activities described in the literature” value in [5] is ~100 µg/mL.

Consider `C#CCc1c(Cl)nc(N)nc1Cl` [Compound B6, 4,6-Dichloro-5-(prop-2-yn-1-yl)pyrimidin-2-amine], for which, in assay [2], the “concentration at which NO-suppressive effects were already apparent” value stood at 2.5 µM.

On to `Nc1nc(Cl)c(F)c(Cl)n1` [Compound B12, 5-fluoro-2-amino-4,6-dichloropyrimidine], for which the “concentration at which NO-suppressive effects were already apparent” value in assay [2] turned out to be 2.5 µM. For the same compound, the “effect on immune-activated NO production (in words)” value in [2] (mouse peritoneal cells) is “nearly completely suppressed the production of NO”.

As for “N-(3-aminomethyl)-benzylacetamide [1,400 W, reference compound]”, in [2], the pIC50 was 5.41.
